Experimental data taken from ChEMBL document CHEMBL5724801, “EUbOPEN Chemogenomics Library - Multiplex” (2024).
Several values for one entry are separate records, joined by “and”; a condition that tells them apart may be missing. Equal values may be shown once.

System: HEK-293T
Experiment: Multiplex assay against HEK293T
Format: toxicity, cell-based
Conditions: human
Method in brief: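 Imaging took place on a CQ1 microscope at 37°C and 5% CO2 once compound had been added to live cells stained at seeding with Hoechst33342, BioTracker Green Microtubule Cytoskeleton Dye, MitoTracker Red and Annexin V Alexa Fluor 680. CellPathfinder machine-learning gating classed cells as Hoechst high-intensity objects or normal cells, classed normal cells as having healthy, pyknosed or fragmented nuclei, and classed pyknosed cells as mitotic or apoptotic. Tubulin, mitochondrial-mass and membrane-permeability phenotypes are per cents of the healthy-nucleus cells.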

[1] = 12 h, 1 µM, compound concentration 1 uM
[2] = 12 h, 10 µM, compound concentration 10 uM
[3] = 24 h, 1 µM, compound concentration 1 uM
[4] = 24 h, 10 µM, compound concentration 10 uM
[5] = 48 h, 1 µM, compound concentration 1 uM
[6] = 48 h, 10 µM, compound concentration 10 uM

CCOC(=O)c1c(/C(C#N)=C\N)c2ccc(Cl)c(Cl)c2n1C
Population Apoptotic (%) [1]: 10.92% and 11.11%
Population Fragmented Nuclei (%) [1]: 1.47% and 6.57%
Population Healthy Nuclei (%) [1]: 63.42% and 21.17%
Population Hoechst High Intensity Objects (%) [1]: 0.59% and 0%
Population Membrane Permeable-Phenotype (%) [1]: 0.47% and 0%
Population Mitochondria Different-Phenotype (%) [1]: 35.81% and 27.59%
Population Mitotic Cells (%) [1]: 89.08% and 88.89%
Population Normal (%) [1]: 99.41% and 100%
Population Pyknosed Nuclei (%) [1]: 35.1% and 72.26%
Total Cell Count [1]: 341 and 137
Population Apoptotic (%) [2]: 10.34% and 8.77%
Population Fragmented Nuclei (%) [2]: 2.88% and 1.83%
Population Healthy Nuclei (%) [2]: 59.94% and 28.66%
Population Hoechst High Intensity Objects (%) [2]: 0.64% and 0%
Population Membrane Permeable-Phenotype (%) [2]: 0.53% and 0%
Population Mitochondria Different-Phenotype (%) [2]: 26.74% and 19.15%
Population Mitotic Cells (%) [2]: 89.66% and 91.23%
Population Normal (%) [2]: 99.36% and 100%
Population Pyknosed Nuclei (%) [2]: 37.18% and 69.51%
Total Cell Count [2]: 314 and 164
Population Apoptotic (%) [3]: 15.32% and 13.98%
Population Fragmented Nuclei (%) [3]: 1.11% and 3.87%
Population Healthy Nuclei (%) [3]: 78.41% and 36.13%
Population Hoechst High Intensity Objects (%) [3]: 0.18% and 0%
Population Membrane Permeable-Phenotype (%) [3]: 1.18% and 0%
Population Mitochondria Different-Phenotype (%) [3]: 15.29% and 16.07%
Population Mitotic Cells (%) [3]: 84.68% and 86.02%
Population Normal (%) [3]: 99.82% and 100%
Population Pyknosed Nuclei (%) [3]: 20.48% and 60%
Population Tubulin-Different-Phenotype (%) [3]: 5.88% and 5.36%
Population Apoptotic (%) [4]: 10.47% and 16.46%
Population Fragmented Nuclei (%) [4]: 1.69% and 1.2%
Population Healthy Nuclei (%) [4]: 80.17% and 51.2%
Population Hoechst High Intensity Objects (%) [4]: 0%
Population Membrane Permeable-Phenotype (%) [4]: 1.05% and 1.18%
Population Mitochondria Different-Phenotype (%) [4]: 14.21% and 7.06%
Population Mitotic Cells (%) [4]: 89.53% and 83.54%
Population Normal (%) [4]: 100%
Population Pyknosed Nuclei (%) [4]: 18.14% and 47.59%
Population Tubulin-Different-Phenotype (%) [4]: 7.11% and 4.71%
Total Cell Count [4]: 474 and 166
Population Apoptotic (%) [5]: 7.43% and 15.94%
Population Fragmented Nuclei (%) [5]: 4.65% and 2.55%
Population Healthy Nuclei (%) [5]: 86.28% and 72.26%
Population Hoechst High Intensity Objects (%) [5]: 0%
Population Membrane Permeable-Phenotype (%) [5]: 4.76% and 3.03%
Population Mitochondria Different-Phenotype (%) [5]: 8.8% and 13.13%
Population Mitotic Cells (%) [5]: 92.57% and 84.06%
Population Normal (%) [5]: 100%
Population Pyknosed Nuclei (%) [5]: 9.06% and 25.18%
Population Apoptotic (%) [6]: 9.24% and 19.3%
Population Fragmented Nuclei (%) [6]: 4.82% and 1.55%
Population Healthy Nuclei (%) [6]: 85.93% and 80.75%
Population Hoechst High Intensity Objects (%) [6]: 0% and 0.92%
Population Membrane Permeable-Phenotype (%) [6]: 5.88% and 2.31%
Population Mitochondria Different-Phenotype (%) [6]: 11.04% and 11.15%
Population Mitotic Cells (%) [6]: 90.76% and 80.7%
Population Normal (%) [6]: 100% and 99.08%
Population Pyknosed Nuclei (%) [6]: 9.25% and 17.7%

Cc1c(C(=O)NCCCN(C)C)sc2ncnc(Nc3ccc(F)cc3OC(C)CF)c12 (stereo not given)
Population Apoptotic (%) [1]: 8.15% and 7.44%
Population Fragmented Nuclei (%) [1]: 1.52% and 6.08%
Population Hoechst High Intensity Objects (%) [1]: 0%
Population Membrane Permeable-Phenotype (%) [1]: 0.79% and 5.56%
Population Mitochondria Different-Phenotype (%) [1]: 38.58% and 38.89%
Population Mitotic Cells (%) [1]: 91.85% and 92.56%
Population Normal (%) [1]: 100%
Population Pyknosed Nuclei (%) [1]: 34.18% and 81.76%
Total Cell Count [1]: 395 and 148
Population Apoptotic (%) [2]: 12.67% and 12.38%
Population Fragmented Nuclei (%) [2]: 1.93% and 0.83%
Population Healthy Nuclei (%) [2]: 25.6% and 12.4%
Population Hoechst High Intensity Objects (%) [2]: 0%
Population Mitotic Cells (%) [2]: 87.33% and 87.62%
Population Normal (%) [2]: 100%
Population Pyknosed Nuclei (%) [2]: 72.46% and 86.78%
Population Tubulin-Different-Phenotype (%) [2]: 81.13% and 53.33%
Total Cell Count [2]: 207 and 121
Population Apoptotic (%) [3]: 11.02% and 10.43%
Population Fragmented Nuclei (%) [3]: 2.43% and 2.58%
Population Hoechst High Intensity Objects (%) [3]: 0%
Population Membrane Permeable-Phenotype (%) [3]: 0.68% and 2.78%
Population Mitochondria Different-Phenotype (%) [3]: 18.96% and 11.11%
Population Mitotic Cells (%) [3]: 88.98% and 89.57%
Population Normal (%) [3]: 100%
Population Tubulin-Different-Phenotype (%) [3]: 36.57% and 13.89%
Population Apoptotic (%) [4]: 33.73% and 30.77%
Population Fragmented Nuclei (%) [4]: 1.65% and 0%
Population Healthy Nuclei (%) [4]: 29.75% and 17.27%
Population Hoechst High Intensity Objects (%) [4]: 0%
Population Membrane Permeable-Phenotype (%) [4]: 1.39% and 0%
Population Mitochondria Different-Phenotype (%) [4]: 69.44% and 26.32%
Population Mitotic Cells (%) [4]: 66.27% and 69.23%
Population Normal (%) [4]: 100%
Population Pyknosed Nuclei (%) [4]: 68.6% and 82.73%
Population Tubulin-Different-Phenotype (%) [4]: 80.56% and 73.68%
Total Cell Count [4]: 242 and 110
Population Apoptotic (%) [5]: 9.92% and 23.86%
Population Fragmented Nuclei (%) [5]: 3.85% and 2.43%
Population Healthy Nuclei (%) [5]: 86.64% and 54.85%
Population Hoechst High Intensity Objects (%) [5]: 0%
Population Membrane Permeable-Phenotype (%) [5]: 6.37% and 1.77%
Population Mitochondria Different-Phenotype (%) [5]: 17.27% and 49.56%
Population Mitotic Cells (%) [5]: 90.08% and 76.14%
Population Normal (%) [5]: 100%
Population Apoptotic (%) [6]: 42.07% and 65.33%
Population Fragmented Nuclei (%) [6]: 1.78% and 1.64%
Population Healthy Nuclei (%) [6]: 46.62% and 36.89%
Population Hoechst High Intensity Objects (%) [6]: 0.35% and 0.81%
Population Membrane Permeable-Phenotype (%) [6]: 1.53% and 0%
Population Mitochondria Different-Phenotype (%) [6]: 90.84% and 55.56%
Population Mitotic Cells (%) [6]: 57.93% and 34.67%
Population Normal (%) [6]: 99.65% and 99.19%
Population Pyknosed Nuclei (%) [6]: 51.6% and 61.48%
Population Tubulin-Different-Phenotype (%) [6]: 30.53% and 82.22%
Total Cell Count [6]: 282 and 123
